# Reference: ChEMBL document CHEMBL1152830, “Synthesis of 2-sulfanyl-6-methyl-1,4-dihydropyrimidines as a new class of antifilarial agents” (Eur J Med Chem, 2008)
# Active and inactive are the calls of the source. The rule behind the calls is not given here.
# Legend:
# Brugia malayi [1] = assay: Antifilarial activity against Brugia malayi sub-periodic strain assessed as complete loss of motility at 50 uM; assay type: functional, organism-based
# Procedure, shortened: (§1)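 Adult B. malayi worms kept in vitro with compound, then motility scored. The worms were also moved to fresh drug-free medium at 37 °C for 30 min to judge whether paralysis was irreversible. The vehicle served as control.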
# Brugia malayi [2] = assay: Antifilarial activity against Brugia malayi sub-periodic strain in Mastomys coucha assessed as microfilarial count at 100 mg/kg, ip for 5 days measured after 8 days; assay type: functional; conditions: route intraperitoneal
# Brugia malayi [3] = assay: Embryostatic activity against Brugia malayi sub-periodic strain in Mastomys coucha assessed as sterilized female worms at 50 mg/kg, ip for 5 days; assay type: functional; conditions: route intraperitoneal
# Brugia malayi [4] = assay: Antifilarial activity against Brugia malayi sub-periodic strain assessed as complete loss of motility at 100 uM; assay type: functional, organism-based; procedure, shortened: as §1
# Brugia malayi [5] = assay: Antifilarial activity against Brugia malayi sub-periodic strain in Mastomys coucha assessed as reduction in worm burden at 100 mg/kg, ip for 5 days relative to control; assay type: functional; design: scale not given: the % may be the effect or the level left; conditions: route intraperitoneal
# Brugia malayi [6] = assay: Embryostatic activity against Brugia malayi sub-periodic strain in Mastomys coucha assessed as sterilized female worms at 100 mg/kg, ip for 5 days; assay type: functional; conditions: route intraperitoneal
# Brugia malayi [7] = assay: Antifilarial activity against Brugia malayi sub-periodic strain in Mastomys coucha assessed as reduction in worm burden at 50 mg/kg, ip for 5 days relative to control; assay type: functional; design: scale not given: the % may be the effect or the level left; conditions: route intraperitoneal
# Brugia malayi [8] = assay: Antifilarial activity against Brugia malayi sub-periodic strain at 100 uM by MTT reduction assay; assay type: functional
# Procedure, shortened: (§2)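 MTT reduction was measured on adult B. malayi worms after in vitro drug exposure. Each result is percent inhibition of MTT reduction relative to vehicle control, given as mean ± SD.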
# Brugia malayi [9] = assay: Antifilarial activity against Brugia malayi sub-periodic strain assessed as complete loss of motility at 25 uM; assay type: functional, organism-based; procedure, shortened: as §1
# Mastomys coucha = assay: Toxicity against Mastomys coucha assessed as mortality at 50 to 100 mg/kg, ip for 5 days measured after 15 days; assay type: organism-based; design: dose 50-100 mg/kg, route intraperitoneal; conditions: in vivo, 360 h
# Procedure, shortened: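 Normal (uninfected) Mastomys coucha received the compound i.p. once daily for 5 days. Animals were watched for mortality and for adverse effects on general and gross health during dosing and for up to 15 days after treatment.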
# Brugia malayi [10] = assay: Embryostatic activity against transplanted adult worms of Brugia malayi sub-periodic strain in Meriones unguiculatus assessed as sterilized female worms at 100 mg/kg, ip for 5 days; assay type: functional; conditions: route intraperitoneal
# Procedure, shortened: (§3)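 Meriones unguiculatus (jirds) carrying transplanted adult B. malayi were dosed i.p. once daily for 5 days, 5 animals per group. Microfilariae in the peritoneal cavity were checked. Live male and female worms and sterilized females were counted. Results are percent relative to untreated controls, given as mean ± SD.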
# Brugia malayi [11] = assay: Antifilarial activity against Brugia malayi sub-periodic strain at 50 uM by MTT reduction assay; assay type: functional; procedure, shortened: as §2
# Brugia malayi [12] = assay: Antifilarial activity against Brugia malayi sub-periodic strain in Mastomys coucha assessed as microfilarial count at 50 mg/kg, ip for 5 days measured after 8 days; assay type: functional; conditions: route intraperitoneal
# Brugia malayi [13] = assay: Antifilarial activity against Brugia malayi sub-periodic strain at 25 uM by MTT reduction assay; assay type: functional; procedure, shortened: as §2
# Brugia malayi [14] = assay: Antifilarial activity against transplanted adult worms of Brugia malayi sub-periodic strain in Meriones unguiculatus assessed as reduction in worm burden 100 mg/kg, ip for 5 days relative to control; assay type: functional; design: scale not given: the % may be the effect or the level left; conditions: route intraperitoneal; procedure, shortened: as §3
# Brugia malayi [15] = assay: Antifilarial activity against Brugia malayi sub-periodic strain assessed as motility at 100 uM; assay type: functional, organism-based; procedure, shortened: as §1
# Brugia malayi [16] = assay: Embryostatic activity against Brugia malayi sub-periodic strain in Mastomys coucha assessed as sterilized female worms at 25 mg/kg, ip for 5 days; assay type: functional; conditions: route intraperitoneal
# Brugia malayi [17] = assay: Antifilarial activity against Brugia malayi sub-periodic strain in Mastomys coucha assessed as reduction in worm burden at 25 mg/kg, ip for 5 days relative to control; assay type: functional; design: scale not given: the % may be the effect or the level left; conditions: route intraperitoneal
# Brugia malayi [18] = assay: Antifilarial activity against Brugia malayi sub-periodic strain in Mastomys coucha assessed as microfilarial count at 25 mg/kg, ip for 5 days measured after 8 days; assay type: functional; conditions: route intraperitoneal
# Brugia malayi [19] = assay: Antifilarial activity against Brugia malayi sub-periodic strain at 200 uM by MTT reduction assay; assay type: functional, organism-based; procedure, shortened: as §2
# Brugia malayi [20] = assay: Embryostatic activity against transplanted adult worms of Brugia malayi sub-periodic strain in Meriones unguiculatus assessed as sterilized female worms at 12.5 mg/kg, ip for 5 days; assay type: functional; conditions: route intraperitoneal; procedure, shortened: as §3
# Brugia malayi [21] = assay: Antifilarial activity against Brugia malayi sub-periodic strain assessed as motility at 200 uM; assay type: functional, organism-based; procedure, shortened: as §1
# Brugia malayi [22] = assay: Antifilarial activity against Brugia malayi sub-periodic strain assessed as sluggish motility at 400 uM; assay type: functional, organism-based; procedure, shortened: as §1
# Brugia malayi [23] = assay: Antifilarial activity against Brugia malayi sub-periodic strain assessed as motility at 50 uM; assay type: functional, organism-based; procedure, shortened: as §1
# Brugia malayi [24] = assay: Antifilarial activity against Brugia malayi sub-periodic strain at 400 uM by MTT reduction assay; assay type: functional, organism-based; procedure, shortened: as §2
# Brugia malayi [25] = assay: Antifilarial activity against transplanted adult worms of Brugia malayi sub-periodic strain in Meriones unguiculatus assessed as reduction in worm burden 12.5 mg/kg, ip for 5 days relative to control; assay type: functional, organism-based; design: dose 12.5 mg/kg; procedure, shortened: as §3
# Brugia malayi [26] = assay: Antifilarial activity against Brugia malayi sub-periodic strain assessed as sluggish motility at 25 uM; assay type: functional, organism-based; procedure, shortened: as §1
# Brugia malayi [27] = assay: Antifilarial activity against Brugia malayi sub-periodic strain assessed as motility at 25 uM; assay type: functional, organism-based; procedure, shortened: as §1
smiles,measurement,setting,value
CCCCCSC1=NC(c2ccc(F)cc2)C(C(=O)OCC)=C(C)N1 (centres undefined),Activity,Brugia malayi [1],Active
same,Activity,Brugia malayi [2],142.67
same,Activity,Brugia malayi [3],38.1%
same,Activity,Brugia malayi [4],Active
same,Activity,Brugia malayi [5],50%
same,Activity,Brugia malayi [6],67.71%
same,Activity,Brugia malayi [7],30.8%
same,inhibition at 100 µM,Brugia malayi [8],68.6%
same,Activity,Brugia malayi [9],Active
same,Activity,Mastomys coucha,Non-toxic
same,Activity,Brugia malayi [10],34.31%
same,inhibition at 50 µM,Brugia malayi [11],68.5%
same,Activity,Brugia malayi [12],116.5
same,inhibition at 25 µM,Brugia malayi [13],25.8%
same,Activity,Brugia malayi [14],46.03%
CCCCCSC1=NC(c2cccc3ccccc23)C(C(=O)OCC)=C(C)N1 (centres undefined),inhibition,Brugia malayi [8],inactive
same,Activity,Brugia malayi [15],inactive
CCOC(=O)C1=C(C)NC(SCc2ccccc2)=NC1c1cccc2ccccc12 (centres undefined),Activity,Brugia malayi [4],Active
same,inhibition at 100 µM,Brugia malayi [8],18.9%
CCN(CC)C(=O)N1CCN(C)CC1.O=C(O)CC(O)(CC(=O)O)C(=O)O [DIETHYLCARBAMAZINE CITRATE],Activity,Brugia malayi [16],29.7%
same,Activity,Brugia malayi [17],0%
same,inhibition,Brugia malayi [8],inactive
same,Activity,Brugia malayi [18],20.33
same,inhibition,Brugia malayi [19],inactive
same,Activity,Brugia malayi [20],10.53%
same,Activity,Brugia malayi [21],inactive
same,Activity,Brugia malayi [22],Active
same,Activity,Brugia malayi [23],inactive
same,inhibition,Brugia malayi [24],inactive
same,Activity,Brugia malayi [25],inactive
same,inhibition,Brugia malayi [11],inactive
same,Activity,Brugia malayi [15],inactive
CCCCCCCCCCCCCCSC1=NC(c2ccc(F)cc2)C(C(=O)OCC)=C(C)N1 (centres undefined),Activity,Brugia malayi [4],Active
same,inhibition,Brugia malayi [8],inactive
same,Activity,Brugia malayi [23],inactive
same,inhibition,Brugia malayi [11],inactive
CCOC(=O)C1=C(C)NC(SCc2ccccc2)=NC1c1ccc(OC)cc1 (centres undefined),Activity,Brugia malayi [1],Active
same,Activity,Brugia malayi [2],89.7
same,Activity,Brugia malayi [26],Active
same,Activity,Brugia malayi [4],Active
same,Activity,Brugia malayi [5],19.66%
same,Activity,Brugia malayi [6],34.58%
same,inhibition at 100 µM,Brugia malayi [8],52.1%
same,Activity,Mastomys coucha,Non-toxic
same,inhibition at 50 µM,Brugia malayi [11],19.3%
same,inhibition,Brugia malayi [13],inactive
CCCCCCCCCCCCCCSC1=NC(c2ccc(OC)cc2)C(C(=O)OCC)=C(C)N1 (centres undefined),Activity,Brugia malayi [27],inactive
same,inhibition,Brugia malayi [8],inactive
same,Activity,Brugia malayi [23],inactive
same,inhibition,Brugia malayi [11],inactive
same,inhibition,Brugia malayi [13],inactive
same,Activity,Brugia malayi [15],inactive
CCCCCSC1=NC(c2cccc([N+](=O)[O-])c2)C(C(=O)OCC)=C(C)N1 (centres undefined),inhibition at 100 µM,Brugia malayi [8],15.4%
same,Activity,Brugia malayi [15],inactive
CCCCCSC1=NC(c2ccc(OC)cc2)C(C(=O)OCC)=C(C)N1 (centres undefined),inhibition at 100 µM,Brugia malayi [8],22.4%
same,Activity,Brugia malayi [15],inactive
CCOC(=O)C1=C(C)NC(SCc2ccccc2)=NC1c1cccc([N+](=O)[O-])c1 (centres undefined),Activity,Brugia malayi [4],Active
same,inhibition at 100 µM,Brugia malayi [8],43.1%
CCCCSC1=NC(c2cccc([N+](=O)[O-])c2)C(C(=O)OCC)=C(C)N1 (centres undefined),Activity,Brugia malayi [4],Active
same,inhibition at 100 µM,Brugia malayi [8],25.7%
CCCCCCCCCCCCCCSC1=NC(c2cccc3ccccc23)C(C(=O)OCC)=C(C)N1 (centres undefined),Activity,Brugia malayi [4],Active
same,inhibition at 100 µM,Brugia malayi [8],24.3%
CCCCSC1=NC(c2cccc3ccccc23)C(C(=O)OCC)=C(C)N1 (centres undefined),Activity,Brugia malayi [1],Active
same,Activity,Brugia malayi [2],47.33
same,Activity,Brugia malayi [26],Active
same,Activity,Brugia malayi [4],Active
same,Activity,Brugia malayi [5],0%
same,Activity,Brugia malayi [6],25.77%
same,inhibition at 100 µM,Brugia malayi [8],49%
same,Activity,Mastomys coucha,Non-toxic
same,inhibition,Brugia malayi [11],inactive
same,inhibition at 25 µM,Brugia malayi [13],30.4%
CCCCCSC1=NC(c2ccc(Cl)cc2)C(C(=O)OCC)=C(C)N1 (centres undefined),inhibition,Brugia malayi [8],inactive
same,Activity,Brugia malayi [15],inactive
